Compound activity from PubChem BioAssay.
aSyn UTR inh: MLPCN primary screen, SNCA 5' untranslated region | alpha-synuclein 5'UTR reporter, inhibitor activity | inhibition, % (tested at 7.5 µM) | hit rate 0.82% among 300,000 | AID 1813, 2009; in the data active means inhibition above about 60%;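 further: H4 neuroglioblastoma cells stably carrying SNCA 5'UTR luciferase fusion; 0% = DMSO wells and 100% = positive control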
H9c2 TAG inh: inhibitors of triacylglycerol accumulation, primary screen, cell-based, uHTS, fluorescence, H9c2. H9c2 cells, Nile Red lipid (TAG) fluorescence; cells loaded with 200 µM oleic acid. hit rate 0.66% among 230,000. inhibition, % at 12.5 µM;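 active means pattern-corrected inhibition of lipid staining of at least 50% with the nuclear-stain viability signal not falling by more than 50%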;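 further: 0% = DMSO wells and 100% = triacsin C control wells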
APP 5UTR inh: inhibitors of APP translation via 5'UTR reporter, primary screen, APP 5'UTR luciferase, SH-SY5Y cells | hit rate 0.82% among 190,000 | SH-SY5Y APP 5'UTR-luciferase reporter, luminescence | inhibition, % at 2 µM;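 active means inhibition above a set limit, derived from the sample mean plus 3 SD, cut at about 45% in these data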
697 NFkB inh: inhibitors of PMA/ionomycin-induced NF-kB reporter, 697 cells, primary screen, B-cell NF-kB inhibitor project, cell-based, luminescence, uHTS; 697 B-cell NF-kB luciferase reporter, 16 h; inhibition, % at 4 µM; hit rate 0.33% among 330,000; in the data active means inhibition above about 35%
Hep lipid drop: inhibitors of hepatocyte lipid droplet formation, primary screen, imaging, high-throughput imaging, BODIPY stain | AML12 mouse hepatocytes, oleate lipid droplets | inhibition, % at 6.5 µM | hit rate 0.4% among 240,000;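 active means lipid droplet intensity inhibited by at least 50%, with more than 500 cells counted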
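System: AML12 hepatocytes (mouse). Probe or stimulus: oleic acid at 100 µM to induce lipid droplet formation. Times: overnight treatment with compound plus oleate. Detection: Image-based BODIPY and DAPI two-channel analysis. Evaluation: percent inhibition of filter-corrected integrated lipid droplet intensity per well.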
Jurkat NFkB inh: inhibitors of induced NF-kB luciferase reporter, primary screen, TCR NF-kB activation inhibitor project, cell-based, luminescence, uHTS; Jurkat, PMA/ionomycin-induced NF-kB luciferase reporter; inhibition, % at 4 µM; hit rate 0.53% among 330,000; AID 435003, 2010; in the data active means inhibition above about 50%
TAG conf: triacylglycerol accumulation inhibitors, retest, confirmation, cell-based, single concentration, Nile Red fluorescence, H9c2; shares compounds with H9c2 TAG inh; hit rate 71% among 990; inhibition, % at 12.5 µM; H9c2 lipid accumulation; cells loaded with 200 µM oleic acid;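 active means mean inhibition across replicates of 40% or more; inactive means mean inhibition below 40%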;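 further: plate controls were DMSO only wells for no effect and Triacsin C treated wells for full effect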
* = called active by the depositor; ? = inconclusive; · = no result shown. Compounds with a hit are over-represented: about 1.9% of the library has one in this group of screens.

SMILES	aSyn UTR inh	H9c2 TAG inh	APP 5UTR inh	697 NFkB inh	Hep lipid drop	Jurkat NFkB inh	TAG conf
COc1cc(-c2nnc3n2N=C(c2ccccc2)CS3)cc(OC)c1OC	63*	90*	94*	-28	·	44	66*
Cc1cccc(Nc2nc(NCc3ccco3)nc(N3CCOCC3)n2)c1	2	86*	22	18	17	-14	83*
O=C(C1CC(=O)N(c2ccc(F)c(Cl)c2)C1)N1CCOCC1 (stereo unspecified)	·	1	·	·	·	·	·
CCC1SC2=NC(C)=C(C(=O)OCC(C)C)C(/C=C/c3ccccc3OC)N2C1=O (stereo unspecified)	-8	72*	-6	7	·	10	21
O=C(Nc1ccc(/C=C/c2nc3ccccc3o2)cc1)c1c(F)cccc1F	-171	54*	-208	-115	44	-127	55*
COc1cccc(/C=C/C(=C2\C(=O)N(c3ccccc3)N=C2C)c2ccc(Br)cc2)c1OC	·	79*	10	·	·	·	97*
NC(=O)c1cc(Br)cc2c3c([nH]c12)CCCC3	1	-20	-18	-27	·	4	·
C=CCSc1nc2c(N)ncnc2n1C1OC(CO)C(O)C1O (stereo unspecified)	·	12	·	·	·	·	·
COCCNC(=O)C1(C)CCCN(Cc2cc(-c3ccccc3)on2)C1 (stereo unspecified)	·	2	·	·	·	·	·
CC[C@@]1(C(=O)OC)N[C@H](CN(C)C(=O)c2ccc(C)cc2)[C@@H]2C(=O)N(Cc3ccccc3)C(=O)[C@@H]21	·	-11	·	14	·	1	·
COc1cccc(-c2cnc(C(O)c3ccc(CN4CCCC4)cc3)[nH]2)c1 (stereo unspecified)	·	7	·	·	·	·	·
NS(=O)(=O)c1ccc(N=Nc2c(O)ccc3ccccc23)cc1	0	-15	9	-28	14	16	·
COC(=O)c1cc(C(=O)N2CCN(c3ccccc3OC)CC2)cc([N+](=O)[O-])c1	44	51*	92*	24	?	41	85*
COCCNc1nc(-c2ccc(OC)cc2C)c2sc(-c3ccccc3)cc2n1	·	60*	·	·	·	·	19
C=CCn1c(C)cc(C(=O)CSc2n[nH]c(N)n2)c1C	-79	·	-21	-46	·	-11	·
COc1cc(OC)c2c(-c3ccccc3)cc(=O)oc2c1C(CCN1CCN(c2ccccc2)CC1)c1ccc(N(C)C)cc1 (stereo unspecified)	8	54*	·	4	39	-10	63*
COC(=O)[C@@]1(Cc2ccc(OC)cc2)[C@@H]2C(=CC(=O)[C@H]2CC(=O)C(=O)N2CCCC2)CN1C(=O)c1ccccc1	·	53*	4	-11	·	-3	55*
O=C1CN(S(=O)(=O)c2ccccc2)CCN1	·	-3	·	6	·	10	·
COc1ccccc1CNC(=O)CN1C(=O)NC(c2ccccc2)(c2ccc(C)c(C)c2)C1=O (stereo unspecified)	·	54*	·	-2	·	11	36
N#CCCS(=O)(=O)c1nnnn1-c1ccccc1	·	·	9	·	·	·	·
COC(=O)C(Cc1ccccc1)NC(=O)CNC(=O)c1ccccc1OC (stereo unspecified)	15	·	·	-6	1	0	·
Cc1cc(C(=O)COC(=O)c2ccccc2Br)c(C)n1CC1CCCO1 (stereo unspecified)	54	9	·	-35	0	46	·
O=C(NC1=C(Nc2ccc(Cl)cc2)C(=O)c2ccccc2C1=O)c1ccccc1	-31	·	-7	14	2	6	·
Cc1cc2occ(CC(=O)Nc3nnc(C4CC4)s3)c2cc1C	·	-1	-29	-10	3	-3	·
Cc1onc(-c2ccc(Cl)cc2Cl)c1-c1csc(N/N=C/c2ccccc2Cl)n1	35	57*	·	-21	-5	16	38
SMILES	aSyn UTR inh	H9c2 TAG inh	APP 5UTR inh	697 NFkB inh	Hep lipid drop	Jurkat NFkB inh	TAG conf
COc1ccc(OC)c(C2CC(c3ccccc3)=NN2C(=S)Nc2ccccc2)c1 (stereo unspecified)	40	52*	·	-34	-40	49	50*
CCC[C@@H](CN[C@@H](CNC)[C@H](C)CC)NCC1CCC(C(C)(C)C)CC1 (stereo partly specified)	40	127*	·	12	4	13	89*
c1ccc(-c2nc(SCc3nc4ccccc4[nH]3)c3oc4ccccc4c3n2)cc1	·	74*	·	-13	·	3	88*
CC(C)c1cccc(C(C)C)c1OC(=O)[C@H]1OC(c2ccc(Br)cc2)=C[C@@H]1c1ccc(Br)cc1	·	59*	·	0	·	7	23
COC(=O)[C@]1(CC(C)C)N[C@H](c2ccc(-c3cccc(Cl)c3)cc2)[C@@H]2C(=O)N(C)C(=O)[C@@H]21	29	61*	·	21	·	9	36
Cc1c(C(=O)OCC(=O)N2CC(=O)Nc3ccccc32)oc2ccc(Br)cc12	0	15	-18	17	-4	-7	·
COc1ccc(OC)c(S(=O)(=O)N2CCN(C(=O)c3cc(C4CC4)nn3-c3ccccc3)CC2)c1	·	-2	·	-5	·	-8	·
CCN(c1ccccc1)S(=O)(=O)c1ccc(Oc2ccccc2C(C)=O)nc1	·	-4	·	-4	·	-6	·
O=C(Nc1ccc2c(c1)OCCO2)c1cc2sccc2n1Cc1ccccc1	-102	60*	-30	-102	·	-15	26
O=C(C[C@H]1C[C@H](C(=O)N2CCOCC2)[C@@]2(CCC3CCCC3)c3[nH]c4ccc(Cl)cc4c3CCN2C1=O)NCC12CC3CC(CC(C3)C1)C2	·	69*	·	-1	·	·	63*
CCCCN1C=C(C(=O)OC)C(c2ccccc2C(F)(F)F)C(C(=O)OC)=C1	6	54*	-8	-28	44	-8	31
Cc1ccc(Nc2nc(-c3cccs3)cs2)nc1	47	10	-172	-235	1	-149	·
CCN(CC)C(=O)C1=C(C)N(CCCOC)C(=O)C(CC(=O)NC2CCCCC2)C1 (stereo unspecified)	·	-8	·	·	·	·	·
COc1ccc(C(=O)N/N=C/c2ccccn2)cc1OC	-6	-5	-24	6	-2	-6	·
O=c1[nH]c(Nc2ccccn2)cc2ccccc12	-112	14	·	5	·	-14	·
CC(C)(C)NC(=O)C(c1ccc(-c2ccccc2)cc1)N(C[C@H]1CC[C@@H]([C@@H]2CC[C@H](CO)O2)O1)C(=O)c1ccc2ccccc2c1 (stereo partly specified)	·	65*	·	11	·	·	82*
CCCCOc1ccc(CSC2=NCCN2)cc1[N+](=O)[O-]	-82	56*	8	-40	-10	-28	69*
